Screening data deposited in PubChem by several laboratories.
STAT1 act = STAT1 signaling activation; hit rate 2.6% among 200,000; activation (% of control), % at 5.5 µM; NIH 3T3 STAT1-luciferase reporter, IFN-gamma, luminescence; 100% = IFN-gamma alone, no compound;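 active = activation above the screen-wide mean activation plus 3 SD, cut at about 130% in these data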;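 note: raw ratio to IFN-gamma control signal so 100% means no change and 0% no light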
FLuc act counter = affects firefly luciferase, flagging false hits in luciferase stimulation screens | P08659 | ATPlite luciferase biochemical, luminescence, 10 min; 0 = ATP-free wells, 1 = DMSO control | activation factor at 10 µM | 200,000 tested, under 10 active | AID 1027;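 active = luciferase activation factor, scaled between plate controls, of at least 2 with compound at 10 µM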
Target sequence (P08659 whole entry, looked up): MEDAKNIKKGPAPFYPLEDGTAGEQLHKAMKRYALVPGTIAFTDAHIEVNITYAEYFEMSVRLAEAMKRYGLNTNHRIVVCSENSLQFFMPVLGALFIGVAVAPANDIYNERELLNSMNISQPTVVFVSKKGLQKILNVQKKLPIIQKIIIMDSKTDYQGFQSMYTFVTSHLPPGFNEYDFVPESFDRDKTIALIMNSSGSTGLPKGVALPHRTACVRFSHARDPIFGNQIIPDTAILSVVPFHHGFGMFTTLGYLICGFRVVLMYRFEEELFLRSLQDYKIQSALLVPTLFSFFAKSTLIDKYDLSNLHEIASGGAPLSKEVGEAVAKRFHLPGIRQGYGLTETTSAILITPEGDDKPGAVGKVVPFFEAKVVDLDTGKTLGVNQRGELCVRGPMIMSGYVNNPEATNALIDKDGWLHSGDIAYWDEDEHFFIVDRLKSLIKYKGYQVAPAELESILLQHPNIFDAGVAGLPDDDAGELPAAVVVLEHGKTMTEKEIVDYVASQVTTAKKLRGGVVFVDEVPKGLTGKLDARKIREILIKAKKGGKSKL
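Material: Luciferase/luciferin reagent mix; Doses: test compounds dosed from 2 mM stocks in 100% DMSO; Schedule: 10 min incubation after luciferase reagent addition, room temperature; Measured by: luminescence from luciferase reaction; Read-out: luminescence gain marking luciferase activators.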
NF-kB expr up = raises NF-kB expression in human neuronal cells. NF-kB reporter expression; active compounds read high. fold change at 12.5 µM. hit rate 1.6% among 190,000. AID 1239; in the data active = fold change above about 3.3
FLuc inh counter = inhibits firefly luciferase, flagging false hits in luciferase inhibition screens. ATPLite firefly luciferase biochemical luminescence, 10 min. AID 1006. inhibition, % at 10 µM. hit rate 1.5% among 200,000;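 active = inhibition above about 50% when tested at 10 µM, limit read from the data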
APP 5'UTR act = activates APP 5'UTR luciferase reporter | SH-SY5Y APP 5'UTR luciferase reporter, luminescence; zero percent = DMSO vehicle wells | activation, % at 2 µM | hit rate 1% among 190,000 | AID 1276;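 active = activation above a set limit, based on mean plus 3 SD of controls, cut at about 140% in these data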
An asterisk follows results filed as active; · = not tested or not shown. Most compounds without a hit are left out; they make up all but 4.3% or so of the library.

SMILES	STAT1 act	FLuc act counter	NF-kB expr up	FLuc inh counter	APP 5'UTR act
COc1ccc(NC(=S)Nc2ncccc2C)cc1OC	131*	0.9	1.9	9	39
CC1CCN(C(=S)NCCc2ccccc2)CC1	124	0.9	3.4*	15	95
Cc1sc2ncnc(N=Nc3c(O)[nH]c4ccccc34)c2c1C	106	0.5	0.77	50*	25
COc1ccc2ncc(OC(C)=O)cc2c1	97	1	1.1	1	·
Cc1ccc(NC(=O)c2cccs2)cc1	131*	0.7	2.9	32	75
O=C(Oc1ccc(-c2cnc3ccccc3n2)cc1)c1ccc(Br)o1	135*	1	2.9	-4	113
COc1ccc(-c2cc(-c3ccccc3)n[nH]2)c(O)c1	99	0.9	7.9*	12	190*
Cc1nc(/C=C\C(=O)O)c2cc(C)oc2n1	104	1.1	·	-9	6
COc1ccc(C(CC(=O)Nc2cc(OC)cc(OC)c2)n2cccc2)cc1 (stereo unspecified)	100	1.1	0.87	-6	17
O=C(COC(=O)c1cncc(Br)c1)Nc1ccc2c(c1)OCO2	102	1.1	1.3	-6	-32
CCOC(=O)C1CCCN(C(=O)c2ccco2)C1 (stereo unspecified)	103	1	1	0	7
CCN(CC)c1ccc(/C=N/NC(=O)Nc2nonc2N)cc1	115	0.8	1.2	25	-10
N#Cc1cn(-c2ccccc2)nc1-c1ccc2c(c1)OCCO2	146*	1	2.2	2	118
O=C(Cc1csc(N2CCOCC2)n1)N/N=C/c1ccc(Cl)cc1Cl	97	1	0.69	-4	18
O=C(CNC(=O)c1cccs1)c1ccc([N+](=O)[O-])cc1	136*	0.8	0.9	25	47
O=C(O/N=C1/CCCc2occc21)c1ccc(F)cc1	114	0.2	1.4	80*	-19
CC1CCCCN1S(=O)(=O)c1ccc(C(=O)Nc2sccc2C(N)=O)cc1 (stereo unspecified)	129*	1	1.3	-1	78
COc1ccc(/C(C)=N/Nc2cccc(C(=O)O)c2)cc1OC	107	1	1.1	1	217*
FC(F)Oc1ccccc1/C=N/n1cnc2ccccc21	134*	1	1.8	0	39
COc1ccc(C(=O)CC(Nc2ccc([N+](=O)[O-])cc2)c2ccc(Cl)cc2)cc1 (stereo unspecified)	113	1	1.3	-5	1
Cc1csc(NC(=O)c2ccc(N3CCCC3=O)cc2)n1	39	0.1	1.4	89*	47
C/C(=C\C(=O)c1ccccc1)Nc1ccc(O)cc1	140*	0.7	4.5*	27	3
O=C(Nc1ccc(Cl)cc1)C1=Cc2ccccc2OC1	143*	0.8	9.2*	17	210*
O=C1c2ccccc2C(=O)N1c1cccc(-c2nc3ccccc3o2)c1	103	1.2	1	-17	28
CC1=C(c2ccc(Cl)cc2)[N+](=O)C(C)(C)N1[O-]	103	1.1	0.97	-6	2
SMILES	STAT1 act	FLuc act counter	NF-kB expr up	FLuc inh counter	APP 5'UTR act
C/C(=N\NC(=O)c1ccccc1)c1ccc2c(c1)OCO2	117	0.7	2.1	30	45
S=C(NCCc1ccccc1)Nc1cnc2ccccc2c1	125	1	1.8	-4	-1
Nc1cccc2nc3ccccc3cc12	172*	1	3.9*	-1	·
CCOc1ccc(Br)cc1CNc1ccc2c(c1)OCCO2	93	1.1	1.2	-7	5
Cc1c(N=Cc2nc3ccccc3n2C)c(=O)n(-c2ccccc2)n1C	126	0.2	0.83	83*	17
O=C(CSc1nnc(-c2cccs2)o1)c1cccs1	141*	1	2.8	3	100
Cc1cc2ncc(-c3ccc(Cl)cc3)c(N)n2n1	129*	0.4	1.2	58*	45
COc1cc(C)ccc1OCCCOc1ccccc1Cl	144*	1	3.2	-4	108
O=C(O)CCC(=O)Nc1ccc(N=Nc2ccccc2)cc1	109	0.8	1.2	18	0
Cc1cccc(C)c1NC(=O)CCn1cnc2ccccc2c1=O	98	1	1.1	-4	-2
CCOc1ccc2[nH]cc(S(=O)(=O)c3ccc(C)cc3)c(=O)c2c1	80	1.1	0.88	-6	13
CC(C)N1CCc2c(sc(NC(=S)NC(=O)c3ccccc3)c2C#N)C1	134*	1	0.45	4	30
O=C(NNC(=O)c1ccc([N+](=O)[O-])cc1)c1ccncc1	99	1	1.2	-4	0
O=C(Nc1cc(C(F)(F)F)ccc1-n1cncn1)c1ccc(-c2ccccc2)cc1	105	1	1.4	1	3
CCN(CC)S(=O)(=O)c1cccc(-c2nc3n(n2)Cc2ccccc2-3)c1	127	0.9	1.4	7	-10
COC(c1ccccc1)c1nnc(CCC(=O)N(C)CCOc2ccccc2)o1 (stereo unspecified)	135*	1	2.2	-4	34
C#CCn1c(=NC(=O)c2cccs2)sc2cccc(OC)c21	122	1	1.4	0	16
COc1ccccc1OCCn1c(=O)sc2ccccc21	102	1	1.3	-1	20
CC(NC(=O)c1ccccc1NC(=O)c1ccncc1)c1ccccc1 (stereo unspecified)	94	1	1	-4	6
O=S(=O)(NCc1cc(-c2ccc(Cl)cc2)no1)c1ccccc1	102	1.1	0.85	-6	-2
CCCCCn1cnc2sc(CC)cc2c1=O	144*	0.8	2.3	18	66
CC1(C)Cc2cccc(OCC(=O)N3CCN(S(=O)(=O)c4ccccc4)CC3)c2O1	87	1	0.89	1	-7
CC(C)(C)N=Cc1cc(-c2ccccc2)sc1O	138*	0.8	3.3	17	·
O=C(O)c1cccc(N/N=C/c2cc(Br)cc(Br)c2O)c1	131*	1	1.8	3	130
O=C(Nc1nccs1)c1ccc(-c2ccc(Cl)cc2)o1	138*	0.1	6.1*	85*	133
CCCCCOC(=O)c1[nH]c2c(c1C)C(=O)CC(c1ccco1)C2 (stereo unspecified)	102	1.1	5.2*	-9	-95
NC(=O)Cn1c(=O)n(C2CCCCC2)c(=O)c2c3c(sc21)CCCCC3	93	1	0.88	-3	9
Cc1cc(-c2cn3ccccc3n2)c(C)n1-c1ccccc1	100	0.1	2.6	94*	176*
CCn1c(-c2cc(-c3cc(C)ccc3C)nc3ccccc23)n[nH]c1=S	104	1.1	0.96	-10	-4
